{"source": "ChEMBL document CHEMBL3397044", "about": "“Discovery and in vitro and in vivo profiles of N-ethyl-N-[2-[3-(5-fluoro-2-pyridinyl)-1H-pyrazol-1-yl]ethyl]-2-(2H-1,2,3-triazol-2-yl)-benzamide as a novel class of dual orexin receptor antagonist” (Bioorg Med Chem, 2015)", "key": {"[1]": {"system": "Ribosyldihydronicotinamide dehydrogenase (NQO2) (Homo sapiens)", "experiment": "Binding affinity to MT3 receptor (unknown origin) at 10 uM"}, "[2]": {"system": "Rattus norvegicus", "experiment": "Sleep promoting effect in free moving Wistar rat with chronically implanted electrodes assessed as increase in duration of NREM sleep at 10 and 30 mg/kg, ip by polysomnogram recordings method", "assay_type": "functional, organism-based", "parameters": "dose 30 mg/kg", "outline": "(§1)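 Male Wistar rats, 10 weeks old, implanted under pentobarbital with frontal and parietal EEG screw electrodes plus EMG. Recovered ≥7 days, then singly housed and acclimated, tethered and freely moving. Dosed ip between 18:50 and 19:00, before lights-off. EEG filtered 0.16–30 Hz, EMG 5.3–1000 Hz, scored in 8-s epochs. Sleep latency = first 15 consecutive sleep epochs. Analysed over 2 h; n = 8–10; Dunnett or Steel tests.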"}, "[3]": {"experiment": "Half life in dog at 0.5 mg/kg, iv", "assay_type": "ADME, organism-based, Canis lupus familiaris", "parameters": "dose 0.5 mg/kg, route intravenous", "conditions": "in vivo", "outline": "(§2)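 Male dogs given 0.5 mg/kg iv (n = 3). Vd and CL derived from the iv profile. T1/2 = ln2·Vd/CL.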"}, "[4]": {"experiment": "Drug metabolism in human liver microsomes at 5 uM after 15 mins", "assay_type": "ADME", "conditions": "read-out: Drug metabolism", "outline": "(§3)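 Liver microsomes at 1 mg protein/mL with 5 µM compound, incubated 15 min. Value reported as percentage of compound metabolized.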"}, "[5]": {"experiment": "Drug metabolism in dog liver microsomes at 5 uM after 15 mins", "assay_type": "ADME, Canis lupus familiaris", "conditions": "read-out: Drug metabolism", "outline": "as §3"}, "[6]": {"experiment": "Volume of distribution in dog at 0.5 mg/kg, iv", "assay_type": "ADME, organism-based, Canis lupus familiaris", "parameters": "dose 0.5 mg/kg, route intravenous", "conditions": "in vivo", "outline": "as §2"}, "[7]": {"experiment": "Tmax in dog at 3 mg/kg, po", "assay_type": "ADME, organism-based, Canis lupus familiaris", "parameters": "dose 3 mg/kg, route oral", "conditions": "in vivo", "outline": "(§4)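 Fasted male rats dosed orally at 10 mg/kg, and male dogs at 3 mg/kg (n = 3). Tmax read from the oral profile. F calculated against the iv arm (rat 2 mg/kg, dog 0.5 mg/kg).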"}, "[8]": {"experiment": "Tmax in Sprague-Dawley rat at 10 mg/kg, po", "assay_type": "ADME, organism-based", "parameters": "dose 10 mg/kg, route oral", "conditions": "in vivo", "outline": "as §4"}, "[9]": {"experiment": "Oral bioavailability in dog at 3 mg/kg", "assay_type": "ADME, organism-based, Canis lupus familiaris", "conditions": "in vivo", "outline": "as §4"}, "[10]": {"experiment": "Clearance in Sprague-Dawley rat at 2 mg/kg, iv", "assay_type": "ADME, organism-based", "parameters": "dose 2 mg/kg, route intravenous", "conditions": "in vivo", "outline": "(§5)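 Fasted male Sprague–Dawley rats (n = 3) given 2 mg/kg iv. Vd and CL taken from the iv profile. T1/2 calculated as ln2·Vd/CL.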"}, "[11]": {"experiment": "Drug metabolism in rat liver microsomes at 5 uM after 15 mins", "assay_type": "ADME", "conditions": "read-out: Drug metabolism", "outline": "as §3"}, "[12]": {"experiment": "Ratio of drug level in brain to plasma in Sprague-Dawley rat at 10 mg/kg, po", "conditions": "read-out: BPR"}, "[13]": {"system": "Rattus norvegicus", "experiment": "Toxicity in Sprague-Dawley rat assessed as effect on rotarod performance at 3 to 30 mg/kg, ip administered 30 mins prior to the test by rotarod test", "conditions": "in vivo, 0.5 h"}, "[14]": {"experiment": "Volume of distribution in Sprague-Dawley rat at 2 mg/kg, iv", "assay_type": "ADME, organism-based", "parameters": "dose 2 mg/kg, route intravenous", "conditions": "in vivo", "outline": "as §5"}, "[15]": {"system": "Rattus norvegicus", "experiment": "Sleep promoting effect in free moving Wistar rat with chronically implanted electrodes assessed as increase in duration of REM sleep at 10 and 30 mg/kg, ip after 2 hrs by polysomnogram recordings method", "assay_type": "functional, organism-based", "parameters": "dose 30 mg/kg", "outline": "as §1"}, "[16]": {"experiment": "Half life in Sprague-Dawley rat at 2 mg/kg, iv", "assay_type": "ADME, organism-based", "parameters": "dose 2 mg/kg, route intravenous", "conditions": "in vivo", "outline": "as §5"}, "[17]": {"experiment": "Drug excretion in rat bile", "assay_type": "ADME, tissue-based", "conditions": "read-out: Drug excretion"}, "[18]": {"experiment": "Cmax in free moving Wistar rat with chronically implanted electrodes 3 mg/kg, ip after 0.33 hrs", "assay_type": "ADME, organism-based", "parameters": "dose 3 mg/kg, route intraperitoneal", "conditions": "in vivo"}, "[19]": {"system": "Rattus norvegicus", "experiment": "Sleep promoting effect in free moving Wistar rat with chronically implanted electrodes assessed as reduction in latency until total sleep at 3 to 30 mg/kg, ip by polysomnogram recordings method", "assay_type": "functional, organism-based", "outline": "as §1"}, "[20]": {"biological_target": "T1, Orexin receptor type 2 (Rattus norvegicus) (UniProt P56719)", "T1 sequence (whole entry)": "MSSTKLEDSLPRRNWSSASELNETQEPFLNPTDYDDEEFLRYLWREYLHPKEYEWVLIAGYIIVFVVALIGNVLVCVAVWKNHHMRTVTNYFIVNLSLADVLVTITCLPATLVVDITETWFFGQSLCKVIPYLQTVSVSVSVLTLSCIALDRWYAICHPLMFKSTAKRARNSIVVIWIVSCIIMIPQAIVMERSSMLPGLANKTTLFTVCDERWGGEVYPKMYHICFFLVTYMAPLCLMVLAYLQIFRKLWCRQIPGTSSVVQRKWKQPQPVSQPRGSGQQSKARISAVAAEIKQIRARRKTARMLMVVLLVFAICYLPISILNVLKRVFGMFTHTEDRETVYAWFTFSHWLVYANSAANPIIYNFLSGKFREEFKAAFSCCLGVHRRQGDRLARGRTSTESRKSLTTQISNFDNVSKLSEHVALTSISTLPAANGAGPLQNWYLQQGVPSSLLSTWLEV", "experiment": "Antagonist activity against rat OX2 receptor assessed as reduction in [Ala6,12]orexin-A-induced intracellular Ca2+ mobilization incubated for 30 mins by Fluo-4 AM dye based fluorescence assay", "assay_type": "functional, cell-based", "outline": "(§6)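 Cells seeded at 2.4 × 10⁴/well and cultured for 18 h. Compound added for 30 min at room temperature. Peak fluorescence minus basal was normalised to the maximal [Ala6,12]orexin-A response. Kb = IC50/(1+[L]/EC50). At least three independent runs in duplicate; mean ± SE.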"}, "[21]": {"experiment": "Solubility in pH 6.8 phosphate buffer", "assay_type": "physicochemical", "outline": "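Aqueous solubility measured in pH 6.8 phosphate buffer.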"}, "[22]": {"system": "Rattus norvegicus", "experiment": "Sleep promoting effect in ip dosed free moving Wistar rat with chronically implanted electrodes assessed as by polysomnogram recordings method", "conditions": "read-out: MED"}, "[23]": {"experiment": "Oral bioavailability in Sprague-Dawley rat at 10 mg/kg", "assay_type": "ADME, organism-based", "conditions": "in vivo", "outline": "as §4"}, "[24]": {"experiment": "Drug excretion in rat urine", "assay_type": "ADME", "conditions": "read-out: Drug excretion"}, "[25]": {"biological_target": "T2, Orexin/Hypocretin receptor type 1 (Rattus norvegicus) (UniProt P56718)", "T2 sequence (whole entry)": "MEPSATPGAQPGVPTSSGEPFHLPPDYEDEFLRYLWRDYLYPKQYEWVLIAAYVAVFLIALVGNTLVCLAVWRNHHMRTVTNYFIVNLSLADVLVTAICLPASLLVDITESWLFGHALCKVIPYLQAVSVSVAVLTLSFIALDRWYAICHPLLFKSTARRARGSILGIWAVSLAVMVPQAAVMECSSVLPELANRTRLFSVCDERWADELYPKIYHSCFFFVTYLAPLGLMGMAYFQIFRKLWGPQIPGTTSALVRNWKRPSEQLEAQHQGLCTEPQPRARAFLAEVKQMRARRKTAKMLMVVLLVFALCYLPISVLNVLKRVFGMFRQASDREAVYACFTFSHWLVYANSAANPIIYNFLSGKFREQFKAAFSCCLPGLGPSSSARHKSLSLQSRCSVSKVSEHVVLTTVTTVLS", "experiment": "Antagonist activity against rat OX1 receptor assessed as reduction in [Ala6,12]orexin-A-induced intracellular Ca2+ mobilization incubated for 30 mins by Fluo-4 AM dye based fluorescence assay", "assay_type": "functional, cell-based", "outline": "as §6"}, "[26]": {"experiment": "Clearance in dog at 0.5 mg/kg, iv", "assay_type": "ADME, organism-based, Canis lupus familiaris", "parameters": "dose 0.5 mg/kg, route intravenous", "conditions": "in vivo", "outline": "as §2"}, "[27]": {"experiment": "Ratio of drug level in CSF to plasma in Sprague-Dawley rat at 10 mg/kg, po"}}, "note": "Activity calls are given as the source filed them. No cut-off for these calls is given here."}
{"smiles": "CCN(CCn1ccc(-c2ccc(F)cn2)n1)C(=O)c1ccccc1-n1nccn1", "values": [{"measurement": "Activity", "setting": "[1]", "value": 66, "unit": "%"}, {"measurement": "Activity", "setting": "[2]", "value": "Active"}, {"measurement": "half-life", "setting": "[3]", "value": 57.7, "unit": "min"}, {"measurement": "metabolised at 0.25 h, 5 µM", "setting": "[4]", "value": 24.1, "unit": "%"}, {"measurement": "metabolised at 0.25 h, 5 µM", "setting": "[5]", "value": 7.3, "unit": "%"}, {"measurement": "Vd", "setting": "[6]", "value": 0.745, "unit": "L/kg"}, {"measurement": "Tmax", "setting": "[7]", "value": 40, "unit": "min"}, {"measurement": "Tmax", "setting": "[8]", "value": 50, "unit": "min"}, {"measurement": "bioavailability", "setting": "[9]", "value": 80.2, "unit": "%"}, {"measurement": "clearance", "setting": "[10]", "value": 66, "unit": "mL/min/kg"}, {"measurement": "metabolised at 0.25 h, 5 µM", "setting": "[11]", "value": 79.9, "unit": "%"}, {"measurement": "Kp", "setting": "[12]", "value": 0.17}, {"measurement": "Activity", "setting": "[13]", "value": "Non-toxic"}, {"measurement": "Vd", "setting": "[14]", "value": 1.71, "unit": "L/kg"}, {"measurement": "Activity", "setting": "[15]", "value": "inactive"}, {"measurement": "half-life", "setting": "[16]", "value": 17.9, "unit": "min"}, {"measurement": "dose excreted", "setting": "[17]", "value": 0.2, "unit": "%"}, {"measurement": "Cmax", "setting": "[18]", "value": 728, "unit": "nM"}, {"measurement": "Activity", "setting": "[19]", "value": "Dose-dependent effect"}, {"measurement": "Kb", "setting": "[20]", "value": 6.06, "unit": "nM"}, {"measurement": "solubility", "setting": "[21]", "value": 30.2, "unit": "µg/mL"}, {"measurement": "minimal effective dose", "setting": "[22]", "value": 3, "unit": "mg/kg"}, {"measurement": "bioavailability", "setting": "[23]", "value": 14.9, "unit": "%"}, {"measurement": "dose excreted", "setting": "[24]", "value": 0.4, "unit": "%"}, {"measurement": "Kb", "setting": "[25]", "value": 5.08, "unit": "nM"}, {"measurement": "clearance", "setting": "[26]", "value": 9.97, "unit": "mL/min/kg"}, {"measurement": "Kp", "setting": "[27]", "value": 0.06}]}
